Data on ten molecules can be found in ChEMBL document CHEMBL1221396, “Resveratrol oligomers from Vatica albiramis” (J Nat Prod, 2010).

For data set [1], the system named is HFF. Kind of data set: Antiinflammatory activity in human foreskin fibroblast assessed as inhibition of IL-1-beta-induced MMP1 production at 1 uM treated for 24 hrs before IL1-beta challenge measured after 24 hrs by Western blot analysis. Type of data set: functional, cell-based. Summed up: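 Fibroblasts were grown in DMEM with 10% FBS at 37 °C under 5% CO2, seeded at 2 × 10⁵ cells/mL, grown to confluence, and treated for 24 h. Secreted MMP-1 was measured by western blot. Blots were blocked in TBS with 5% skim milk and 0.05% Tween-20 for 1 h at room temperature, incubated with primary antibody overnight at 4 °C, then with HRP secondary antibody for 1 h at room temperature.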
For orientation: In western blotting, separated proteins are transferred to a membrane and probed.

For data set [2], the system named is HFF. Nature of the data set: Cytotoxicity against human foreskin fibroblast at 1 uM. It counts as cell-based.

Active and inactive are the calls of the source. No cut-off for these calls is given here.

Consider `Oc1ccc([C@@H]2c3c(O)cc(O)cc3[C@@H]3c4c(cc(O)cc4[C@H]2[C@@H]2c4cc(O)cc5c4[C@@H](c4cc(O)cc(O)c4[C@H]2c2ccc(O)cc2)[C@H](c2ccc(O)cc2)O5)O[C@H]3c2ccc(O)cc2)cc1`, for which the inhibition entry in the data set on HFF [1] is “Active”. Besides, the Activity entry in the data set with HFF [2] was “Non-toxic”.
As for `OC[C@H]1O[C@@H](Oc2cc(O)cc([C@@H]3c4c(/C=C/c5ccc(O)cc5)cc(O[C@@H]5O[C@H](CO)[C@@H](O)[C@H](O)[C@H]5O)cc4O[C@H]3c3ccc(O)cc3)c2)[C@H](O)[C@@H](O)[C@@H]1O`, in the data set on HFF [1], the inhibition entry is “inactive”.
For `Oc1ccc(/C=C/c2cc(O)cc3c2[C@@H](c2cc(O)cc(O)c2)[C@H](c2ccc(O)cc2)O3)cc1`, the inhibition entry in the data set with HFF [1] is “inactive”.
With `Oc1ccc(/C=C\c2cc(O)cc3c2[C@@H](c2cc(O)cc(O)c2)[C@H](c2ccc(O)cc2)O3)cc1`, in the data set with HFF [1], the inhibition result was “inactive”.
On to `Oc1ccc([C@H]2c3c(O)cc(O)cc3[C@@H]3c4c(cc(O)cc4[C@H]2O)O[C@H]3c2ccc(O)cc2)cc1`, for which the inhibition result in the data set with HFF [1] is “inactive”.
As for `Oc1ccc([C@H]2c3c(O)cc4c(c3[C@@H]3[C@@H](c5ccc(O)cc5)c5c(O)cc6c(c5[C@H]23)[C@@H](c2cc(O)cc(O)c2)[C@H](c2ccc(O)cc2)O6)[C@@H](c2cc(O)cc(O)c2)[C@H](c2ccc(O)cc2)O4)cc1` [STENOPHYLLOL C], the inhibition result in the data set with HFF [1] is “Active”. Also, the Activity entry with HFF [2] is given as “Non-toxic”.
Regarding `OC[C@H]1O[C@@H](Oc2cc3c4c(c2)[C@@H]([C@@H]2c5cc(O)cc6c5[C@@H](c5cc(O)cc(O)c5[C@H]2c2ccc(O)cc2)[C@H](c2ccc(O)cc2)O6)[C@H](c2ccc(O)cc2)c2c(O)cc(O)cc2[C@H]4[C@H](c2ccc(O)cc2)O3)[C@H](O)[C@@H](O)[C@@H]1O` [VATALBINOSIDE A], the inhibition result in the data set with HFF [1] is “Active”. For the same molecule, the Activity entry with HFF [2] was “Non-toxic”.
For `Oc1ccc([C@@H]2c3c(O)cc(O)cc3[C@@H]3c4c(cc(O)cc4[C@H]2[C@@H]2c4cc(O)c([C@@H](c5ccc(O)cc5)[C@@H]5c6c(c(O)cc7c6[C@@H](c6cc(O)cc(O)c6)[C@H](c6ccc(O)cc6)O7)[C@H](c6cc(O)cc7c6[C@H](c6cc(O)cc(O)c6)[C@@H](c6ccc(O)cc6)O7)[C@H]5c5ccc(O)cc5)c5c4[C@@H](c4cc(O)cc(O)c4[C@H]2c2ccc(O)cc2)[C@H](c2ccc(O)cc2)O5)O[C@H]3c2ccc(O)cc2)cc1` [VATERIAPHENOL A], the inhibition result in the data set with HFF [1] is “Active”. Also, the Activity result in the data set with HFF [2] is “Non-toxic”.
For the molecule `Oc1ccc([C@@H]2c3c(O)cc4c(c3[C@@H]3c5c(O)cc6c(c5[C@H]2[C@H]3c2ccc(O)cc2)[C@@H](c2cc(O)cc(O)c2)[C@H](c2ccc(O)cc2)O6)[C@@H](c2cc(O)cc(O)c2)[C@H](c2ccc(O)cc2)O4)cc1` [VATICANOL C], the inhibition entry in the data set on HFF [1] was “Active”. Moreover, the Activity result with HFF [2] is listed as “Non-toxic”.
The like results for `Oc1ccc([C@@H]2c3c(O)cc(O)cc3[C@@H]3c4c(cc(O)c5c4[C@@H]2[C@H](c2ccc(O)cc2)[C@H]5c2cc(O)cc4c2[C@@H](c2cc(O)cc(O)c2)[C@H](c2ccc(O)cc2)O4)O[C@H]3c2ccc(O)cc2)cc1` [Vaticanol B] were, in that order, “Active” and “Non-toxic”.
